≈ marks a conversion by molar mass, not a printed value.
Experiments:
Assay type in all cases: functional
Streptococcus pneumoniae [1] = experiment: Antibacterial activity against Streptococcus pneumoniae M50A overexpressing patA, patB and inactivated patA with single mutation by standardized agar doubling dilution method in presence of 50 uM sodium orthovanadate efflux pump inhibitor
Procedure, shortened: (§1)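 MICs were determined by BSAC agar doubling dilution in the presence of sodium orthovanadate at 50 μM. Cultures were grown in BHI broth for 24 h at 37°C in 5% CO2, with R6 as control. Synergy was defined as an MIC reduction of ≥2 dilutions with the inhibitor present.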

Streptococcus pneumoniae [2] = experiment: Antibacterial activity against fluoroquinolone, dye-resistant Streptococcus pneumoniae by standardized agar doubling dilution method in presence of 20 ug/ml reserpine efflux pump inhibitor
Procedure, shortened: (§2)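 MIC by agar doubling dilution following BSAC guidelines. Strains grown in brain heart infusion broth 24 h at 37°C in 5% CO2. Where an efflux pump inhibitor applies, MIC redetermined with reserpine at 20 μg/ml or sodium orthovanadate at 50 μM. Synergy taken as a fall in MIC of ≥2 dilutions with inhibitor present. Dye resistance defined relative to R6 (both dyes ≥2 dilutions higher).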

Streptococcus pneumoniae [3] = experiment: Antibacterial activity against Streptococcus pneumoniae M50A overexpressing patA, patB and inactivated patA with single mutation by standardized agar doubling dilution method in presence of 20 ug/ml reserpine efflux pump inhibitor
Procedure, shortened: (§3)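 MICs were determined by BSAC agar doubling dilution in the presence of reserpine at 20 μg/ml. Strains were grown in BHI broth for 24 h at 37°C in 5% CO2, with R6 as control. Synergy was defined as an MIC drop of ≥2 dilutions with the inhibitor.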

Streptococcus pneumoniae [4] = experiment: Antibacterial activity against dye-resistant Streptococcus pneumoniae M46 DR overexpressing patA, patB by standardized agar doubling dilution method
Procedure, shortened: (§4)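 MICs were determined by agar doubling dilution following BSAC guidelines, with no efflux inhibitor. Strains were grown in brain heart infusion broth for 24 h at 37°C in 5% CO2. Species identity was confirmed by Gram stain, optochin sensitivity and capsule test. Control strain R6 was tested alongside.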

Streptococcus pneumoniae [5] = experiment: Antibacterial activity against Streptococcus pneumoniae M311 overexpressing patA, patB and inactivated patA with single mutation by standardized agar doubling dilution method
Procedure, shortened: (§5)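 MICs determined by BSAC standardized agar doubling dilution. Strains were grown in brain heart infusion broth for 24 h at 37°C in 5% CO2. Inhibitor arms had reserpine at 20 μg/ml or sodium orthovanadate at 50 μM in the agar. Mutants were made by transforming magellan2 insertion amplimers into clinical isolates and selecting on spectinomycin 100 mg/liter, with a no-DNA spontaneous-mutation control.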

Streptococcus pneumoniae [6] = experiment: Antibacterial activity against Streptococcus pneumoniae M308 overexpressing patA, patB and inactivated patB with single mutation by standardized agar doubling dilution method; procedure, shortened: as §5
Streptococcus pneumoniae [7] = experiment: Antibacterial activity against Streptococcus pneumoniae M46B overexpressing patA, patB and inactivated patB with single mutation by standardized agar doubling dilution method; procedure, shortened: as §4
Streptococcus pneumoniae [8] = experiment: Antibacterial activity against Streptococcus pneumoniae M309 overexpressing patA, patB and inactivated patB with single mutation by standardized agar doubling dilution method in presence of 50 uM sodium orthovanadate efflux pump inhibitor; procedure, shortened: as §5
Streptococcus pneumoniae [9] = experiment: Antibacterial activity against Streptococcus pneumoniae M302 overexpressing patA, patB and inactivated patA with single mutation by standardized agar doubling dilution method; procedure, shortened: as §5
Streptococcus pneumoniae [10] = experiment: Antibacterial activity against Streptococcus pneumoniae M307 overexpressing patA, patB and inactivated patB with single mutation by standardized agar doubling dilution method; procedure, shortened: as §5
Streptococcus pneumoniae [11] = experiment: Antibacterial activity against fluoroquinolone, dye-resistant Streptococcus pneumoniae M50 overexpressing patA, patB by standardized agar doubling dilution method in presence of 20 ug/ml reserpine efflux pump inhibitor; procedure, shortened: as §2
Streptococcus pneumoniae [12] = experiment: Antibacterial activity against fluoroquinolone, dye-resistant Streptococcus pneumoniae by standardized agar doubling dilution method in presence of 50 uM sodium orthovanadate efflux pump inhibitor; procedure, shortened: as §2
Streptococcus pneumoniae [13] = experiment: Antibacterial activity against Streptococcus pneumoniae M303 overexpressing patA, patB and inactivated patA with single mutation by standardized agar doubling dilution method; procedure, shortened: as §5
Streptococcus pneumoniae [14] = experiment: Antibacterial activity against Streptococcus pneumoniae M50A overexpressing patA, patB and inactivated patA with single mutation by standardized agar doubling dilution method; procedure, shortened: as §4
Streptococcus pneumoniae [15] = experiment: Antibacterial activity against fluoroquinolone, dye-resistant Streptococcus pneumoniae M74 overexpressing patA, patB by standardized agar doubling dilution method in presence of 50 uM sodium orthovanadate efflux pump inhibitor; procedure, shortened: as §2
Streptococcus pneumoniae [16] = experiment: Antibacterial activity against Streptococcus pneumoniae M317 overexpressing patA, patB and inactivated patB with single mutation by standardized agar doubling dilution method in presence of 20 ug/ml reserpine efflux pump inhibitor; procedure, shortened: as §3
Streptococcus pneumoniae [17] = experiment: Antibacterial activity against dye-resistant Streptococcus pneumoniae by standardized agar doubling dilution method in presence of 50 uM sodium orthovanadate efflux pump inhibitor; procedure, shortened: as §2
Streptococcus pneumoniae [18] = experiment: Antibacterial activity against Streptococcus pneumoniae M46B overexpressing patA, patB and inactivated patB with single mutation by standardized agar doubling dilution method in presence of 20 ug/ml reserpine efflux pump inhibitor; procedure, shortened: as §3
Streptococcus pneumoniae [19] = experiment: Antibacterial activity against Streptococcus pneumoniae M308 overexpressing patA, patB and inactivated patB with single mutation by standardized agar doubling dilution method in presence of 20 ug/ml reserpine efflux pump inhibitor; procedure, shortened: as §5
Streptococcus pneumoniae [20] = experiment: Antibacterial activity against Streptococcus pneumoniae M314 overexpressing patA, patB and inactivated patA with single mutation by standardized agar doubling dilution method in presence of 50 uM sodium orthovanadate efflux pump inhibitor; procedure, shortened: as §5
Streptococcus pneumoniae [21] = experiment: Antibacterial activity against fluoroquinolone, dye-resistant Streptococcus pneumoniae by standardized agar doubling dilution method; procedure, shortened: as §2
Streptococcus pneumoniae [22] = experiment: Antibacterial activity against fluoroquinolone-resistant Streptococcus pneumoniae M98 FQ-R overexpressing patA, patB by standardized agar doubling dilution method in presence of 50 uM sodium orthovanadate efflux pump inhibitor
Procedure, shortened: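 Clinical S. pneumoniae isolates grown in BHI broth 24 h at 37°C in 5% CO2. MICs by agar doubling dilution per BSAC guidelines, alone or with efflux inhibitor reserpine (20 μg/ml) or sodium orthovanadate (50 μM). Synergy defined as ≥2-dilution MIC reduction in presence of inhibitor.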

Streptococcus pneumoniae [23] = experiment: Antibacterial activity against Streptococcus pneumoniae M46A overexpressing patA, patB and inactivated patA with single mutation by standardized agar doubling dilution method in presence of 50 uM sodium orthovanadate efflux pump inhibitor; procedure, shortened: as §1
Streptococcus pneumoniae [24] = experiment: Antibacterial activity against wild type Streptococcus pneumoniae M3 NCTC 7466 type 2 by standardized agar doubling dilution method in presence of 50 uM sodium orthovanadate efflux pump inhibitor
Procedure, shortened: (§6)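 MIC by agar doubling dilution per BSAC guidelines; strains pregrown in brain heart infusion broth 24 h, 37°C, 5% CO2. MICs measured alone and with efflux pump inhibitors reserpine (20 μg/ml) or sodium orthovanadate (50 μM); synergy defined as ≥2-dilution MIC reduction in presence of inhibitor.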

Streptococcus pneumoniae [25] = experiment: Antibacterial activity against dye-resistant Streptococcus pneumoniae by standardized agar doubling dilution method; procedure, shortened: as §2
Streptococcus pneumoniae [26] = experiment: Antibacterial activity against Streptococcus pneumoniae M55B overexpressing patA, patB and inactivated patB with single mutation by standardized agar doubling dilution method; procedure, shortened: as §4
Streptococcus pneumoniae [27] = experiment: Antibacterial activity against Streptococcus pneumoniae M300 overexpressing patA, patB and inactivated patA with single mutation by standardized agar doubling dilution method in presence of 20 ug/ml reserpine efflux pump inhibitor; procedure, shortened: as §5
Streptococcus pneumoniae [28] = experiment: Antibacterial activity against fluoroquinolone-resistant Streptococcus pneumoniae M97 FQ-R overexpressing patA, patB by standardized agar doubling dilution method in presence of 20 ug/ml reserpine efflux pump inhibitor; procedure, shortened: as §6

| Structure (SMILES) | MIC (Streptococcus pneumoniae [1]) | MIC90 (Streptococcus pneumoniae [2]) | MIC (Streptococcus pneumoniae [3]) | MIC (Streptococcus pneumoniae [4]) | MIC (Streptococcus pneumoniae [5]) | MIC (Streptococcus pneumoniae [6]) | MIC (Streptococcus pneumoniae [7]) | MIC (Streptococcus pneumoniae [8]) | MIC (Streptococcus pneumoniae [9]) | MIC (Streptococcus pneumoniae [10]) | MIC (Streptococcus pneumoniae [11]) | MIC90 (Streptococcus pneumoniae [12]) | MIC (Streptococcus pneumoniae [13]) | MIC (Streptococcus pneumoniae [14]) | MIC (Streptococcus pneumoniae [15]) | MIC (Streptococcus pneumoniae [16]) | MIC90 (Streptococcus pneumoniae [17]) | MIC (Streptococcus pneumoniae [18]) | MIC (Streptococcus pneumoniae [19]) | MIC (Streptococcus pneumoniae [20]) | also measured |
| --- | --- | --- | --- | --- | --- | --- | --- | --- | --- | --- | --- | --- | --- | --- | --- | --- | --- | --- | --- | --- | --- |
| O=C(O)c1cn(C2CC2)c2cc(N3CCNCC3)c(F)cc2c1=O [CIPROFLOXACIN] | 4 µg/mL | 4 µg/mL | 4 µg/mL | 0.25 µg/mL (≈ 0.754 µM) | 8 µg/mL (≈ 24.1 µM) | 2 µg/mL (≈ 6.04 µM) | 0.12 µg/mL (≈ 0.362 µM) | 2 µg/mL | 4 µg/mL (≈ 12.1 µM) | 8 µg/mL (≈ 24.1 µM) | 32 µg/mL | 8 µg/mL | 2 µg/mL (≈ 6.04 µM) | 4 µg/mL (≈ 12.1 µM) | 64 µg/mL | 8 µg/mL | 0.5 µg/mL | 0.12 µg/mL | 1 µg/mL | 8 µg/mL | MIC90 (Streptococcus pneumoniae [21]): 16 µg/mL (≈ 48.3 µM); MIC (Streptococcus pneumoniae [22]): 32 µg/mL; MIC (Streptococcus pneumoniae [23]): 0.12 µg/mL; MIC (Streptococcus pneumoniae [24]): 1 µg/mL; MIC (Streptococcus pneumoniae [25]): 0.25 µg/mL (≈ 0.754 µM); MIC90 (Streptococcus pneumoniae [25]): 0.25 µg/mL (≈ 0.754 µM); MIC (Streptococcus pneumoniae [26]): 2 µg/mL (≈ 6.04 µM); MIC (Streptococcus pneumoniae [27]): 2 µg/mL; MIC (Streptococcus pneumoniae [28]): 4 µg/mL |
| CC[n+]1c(-c2ccccc2)c2cc(N)ccc2c2ccc(N)cc21.[Br-] [HOMIDIUM BROMIDE] | 0.5 µg/mL | 0.5 µg/mL | 0.5 µg/mL | 16 µg/mL | 0.5 µg/mL | 0.25 µg/mL | 0.5 µg/mL | 8 µg/mL | 0.5 µg/mL | 2 µg/mL | 0.5 µg/mL | 1 µg/mL | 1 µg/mL | 0.5 µg/mL | 1 µg/mL | 0.5 µg/mL | 1 µg/mL | 0.5 µg/mL | 0.25 µg/mL | 0.5 µg/mL | MIC (Streptococcus pneumoniae [17]): 1 µg/mL; MIC90 (Streptococcus pneumoniae [21]): 8 µg/mL; MIC (Streptococcus pneumoniae [22]): 1 µg/mL; MIC (Streptococcus pneumoniae [23]): 0.5 µg/mL; MIC (Streptococcus pneumoniae [24]): 0.3 µg/mL; MIC (Streptococcus pneumoniae [25]): 16 µg/mL; MIC90 (Streptococcus pneumoniae [25]): 16 µg/mL; MIC (Streptococcus pneumoniae [26]): 0.5 µg/mL; MIC (Streptococcus pneumoniae [27]): 0.5 µg/mL; MIC (Streptococcus pneumoniae [28]): 0.5 µg/mL |

Reference: ChEMBL document CHEMBL1687824, “Overexpression of patA and patB, which encode ABC transporters, is associated with fluoroquinolone resistance in clinical isolates of Streptococcus pneumoniae” (2011)
